Assay outcomes (PubChem)
A selection: hits, their analogues and other compounds. The true share with any hit is near 4.1%.
MC4R barr agon – activates human MC4R beta-arrestin recruitment. 360,000 tested, 0.98% active. P32245. activation, % at 8.9 µM. U2OS MC4R beta-arrestin complementation, luminescence; percent of melanotan II response, DMSO zero. AID 540308;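 active means activation above a per-plate cutoff, the mean activation of sample wells on that plate plus 3 SD, cut at about 8% in these data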
MPTP inh – blocks calcium-induced mitochondrial swelling; isolated mouse mitochondria, Ca2+ swelling absorbance, 30 min; inhibition, % at 10 µM; 360,000 tested, 1.4% active; AID 602449;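 active means inhibition of 50% or more, scaled per plate between neutral and stimulator controls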;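 further: 0% = DMSO wells given calcium and 100% = 1 mM EGTA wells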
MC4R antag cAMP – antagonists of human melanocortin 4 receptor (MC4R) | inhibition, % at 6.5 µM | 360,000 tested, 0.48% active | AID 540295 | MC4R-expressing cells, MTII-stimulated cAMP, LANCE TR-FRET;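 active means inhibition above its plate's cutoff, the mean of tested wells on that plate plus 3 SD, cut at about 29% in these data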;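 further: 0% = Melanotan II alone and 100% = Melanotan II plus saturating MCL0020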
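material = U2OS cells stably expressing human melanocortin 4 receptor (MC4R) | also added = Melanotan II challenge | dosing = single nominal compound dose of 6.5 µM | detection = TR-FRET with Eu-cAMP and labeled anti-cAMP, 671 nm | replication = singlicate | timing = compound 30 min, challenge 1 h, detection 1 h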
ATG4B inh – blocks human ATG4B protease cleavage of LC3 substrate; ATG4B cleavage of LC3-PLA2, NBD-HPC fluorescence, 1 h; AID 504462; Q9Y4P1; 340,000 tested, 0.51% active; inhibition, % at 8.33 µM; in the data active means inhibition above about 40%
Target sequence (Q9Y4P1 whole entry, looked up): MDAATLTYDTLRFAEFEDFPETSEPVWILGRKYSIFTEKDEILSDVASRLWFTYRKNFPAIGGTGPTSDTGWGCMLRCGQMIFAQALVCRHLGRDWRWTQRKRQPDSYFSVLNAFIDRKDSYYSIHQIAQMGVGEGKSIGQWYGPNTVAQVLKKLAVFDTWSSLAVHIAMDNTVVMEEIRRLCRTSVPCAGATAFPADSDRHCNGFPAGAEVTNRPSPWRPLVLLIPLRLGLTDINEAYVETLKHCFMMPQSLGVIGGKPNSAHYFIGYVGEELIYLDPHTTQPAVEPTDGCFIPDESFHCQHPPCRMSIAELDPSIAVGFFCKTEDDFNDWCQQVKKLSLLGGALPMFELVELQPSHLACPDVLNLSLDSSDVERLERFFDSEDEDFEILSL
SMARCA2 act – SMARCA2 function activation, primary screen | MG213 cells, MMTV-luciferase reporter, dexamethasone, overnight | activation, % at 9.1 µM | 370,000 tested, 1% active; in the data active means activation above about 7.8%;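 further: 0% = vehicle wells and 100% = reference activator wells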
SMARCA2 act conf – SMARCA2 activation, confirmation screen; shares compounds with SMARCA2 act; 3,500 tested, 30% active; activation, % at 9.1 µM; AID 652260; MG213 cells, MMTV-luciferase with dexamethasone, luminescence, overnight; MG213 cells expressing E1A, Rb sequestered; DMSO wells 0%, reference activator 100%;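 active means activation above its plate's cutoff, the mean activation of tested wells plus 3 SD, cut at about 7.9% in these data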
VP16 Luc act – GAL4-VP16 reporter activation counter-screen; shares compounds with SMARCA2 act; HEK293 GAL4-VP16 pG5luc reporter, luciferase luminescence; scaled: DMSO wells 0%, SAHA wells 100%; activation, % at 9.1 µM; 3,500 tested, 41% active;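 active means activation above the solvent-only control well mean plus 3 SD, averaged across control plates, cut at about 5.2% in these data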
* = called active by the depositor.

Results for COC(=O)[C@]12C[C@H](CC(=O)NCc3cccs3)C(=O)N(Cc3ccco3)C1=C[C@H](C(C)C)O[C@@H]2C1CC1 ?
SMARCA2 act: -4.5

What do the screens show for `C=CCN(C)CC#Cc1ccccc1C`?
SMARCA2 act: -3.4

How did Fc1ccc(Oc2nc(-c3ccccn3)nc3ccccc23)cc1 do in these assays?
MC4R barr agon: 0.7; MPTP inh: -1.2; MC4R antag cAMP: -4.6; ATG4B inh: 31.4; SMARCA2 act: 9.0*; SMARCA2 act conf: -4.6; VP16 Luc act: 2.7

What do the screens show for `COC(=O)/C(C#N)=C1/C=Cc2ccccc2N1`?
MC4R barr agon: 0.6; MPTP inh: 0.5; MC4R antag cAMP: 19.5; ATG4B inh: -5.7; SMARCA2 act: 8.9*; SMARCA2 act conf: 5.5; VP16 Luc act: 8.3*

Results for COc1ccc(-c2ccc(SCC(=O)NC3CCCCC3)nn2)cc1OC ?
MC4R barr agon: 0.9; MPTP inh: 0.7; MC4R antag cAMP: 0.2; ATG4B inh: -2.1; SMARCA2 act: 8.5*; SMARCA2 act conf: 10.9*; VP16 Luc act: 4.8

How did COC(=O)C1CCN(C(=O)CCn2nnc(-c3cccs3)n2)CC1 do in these assays?
SMARCA2 act: -6.6

How did O=c1c(C=NCc2cccnc2)c(C(F)(F)F)[nH]n1-c1nc2ccccc2s1 do in these assays?
MC4R barr agon: -2.9; MPTP inh: 1.9; MC4R antag cAMP: 0.4; ATG4B inh: -5.1; SMARCA2 act: 11.6*; SMARCA2 act conf: 11.0*; VP16 Luc act: 7.5*

What do the screens show for `O=C(c1c(F)cccc1F)N1CCC(Oc2cccnc2)CC1`?
SMARCA2 act: -1.5

What do the screens show for `Cc1ccc(O)c(-c2cc(C(=O)NCc3ccc4c(c3)OCO4)[nH]n2)c1`?
MC4R barr agon: 4.9; MPTP inh: 4.3; MC4R antag cAMP: 8.2; ATG4B inh: -0.2; SMARCA2 act: 0.0

Results for Cc1ccc(C(=O)Nc2ccc(O)c(C(=O)O)c2)o1 ?
MC4R barr agon: 0.4; MPTP inh: -0.8; MC4R antag cAMP: -2.9; ATG4B inh: -11.7; SMARCA2 act: 9.3*; SMARCA2 act conf: 4.0; VP16 Luc act: 1.2

Results for Cc1ccc(Nc2ccc(C(=O)O)cc2N)cc1 ?
ATG4B inh: -4.8; SMARCA2 act: 9.4*; SMARCA2 act conf: 1.3; VP16 Luc act: 9.5*

Results for Cc1cccc(NC2=NC(=S)N(c3cccc(C(=O)O)c3)C23CCCCC3)c1 ?
MC4R barr agon: -3.5; MPTP inh: 0.1; MC4R antag cAMP: 15.2; ATG4B inh: -0.9; SMARCA2 act: -1.1

How did OC(c1ccccc1)(c1ccccc1)C1CCN(CCCOc2cccc(Cl)c2)CC1 do in these assays?
SMARCA2 act: -4.1

What do the screens show for `CN(C(=O)c1ccc2c(c1)SC1=NS(=O)(=O)CCN12)C(c1ccccc1)c1ccccc1`?
MC4R barr agon: -2.4; MPTP inh: 0.5; MC4R antag cAMP: 7.3; ATG4B inh: -19.1; SMARCA2 act: 10.1*; SMARCA2 act conf: 13.9*; VP16 Luc act: 2.9

How did N#CC1=C(N)Oc2n[nH]c(-c3cccnc3)c2C1c1ccc([N+](=O)[O-])o1 (stereo unspecified) do in these assays?
MC4R barr agon: -2.0; MPTP inh: -0.8; MC4R antag cAMP: 8.8; ATG4B inh: -1.6; SMARCA2 act: 10.2*; SMARCA2 act conf: -1.4; VP16 Luc act: 1.0

What do the screens show for `O=c1c2ccccc2nc(-c2ccccc2)n1CCN1CCOCC1`?
MC4R barr agon: 2.0; MPTP inh: 0.2; MC4R antag cAMP: 1.6; ATG4B inh: -12.9; SMARCA2 act: 1.6

How did CC1(O)C(c2ccccc2)=Nc2ccccc21 (stereo unspecified) do in these assays?
MC4R barr agon: -2.0; MPTP inh: -1.1; MC4R antag cAMP: 3.8; SMARCA2 act: 9.5*; SMARCA2 act conf: 11.9*; VP16 Luc act: 12.7*

Results for COc1ccc(C(=O)Nc2ccnn2C2CCN(C(=O)c3cnsn3)CC2)cc1 ?
MC4R barr agon: -4.1; MPTP inh: -1.0; MC4R antag cAMP: -1.8; ATG4B inh: 26.9; SMARCA2 act: 8.9*; SMARCA2 act conf: -1.0; VP16 Luc act: -0.3
